Values after ≈ are worked out from the molar mass of the structure shown.
Tests used:
Staphylococcus aureus = assay: Antibacterial activity against Staphylococcus aureus Smith by agar dilution method; assay type: functional
Procedure, shortened: (§1)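 MICs determined by agar dilution following CLSI guideline M7-A6 (2003).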

[1] = Inhibition of fatty acid synthase type 1 in human HepG2 cells assessed as [1-14C]acetate incorporation into cellular fatty acid; assay type: cell-based
Moraxella catarrhalis = assay: Antibacterial activity against Moraxella catarrhalis ATCC 25238 by agar dilution method; assay type: functional; procedure, shortened: as §1
Haemophilus influenzae = assay: Antibacterial activity against Haemophilus influenzae IID983 by agar dilution method; assay type: functional; procedure, shortened: as §1

Row | MIC (Staphylococcus aureus) [µg/mL] | IC50 [1] [µg/mL] | MIC (Moraxella catarrhalis) [µg/mL] | MIC (Haemophilus influenzae) [µg/mL] | Structure (SMILES)
1 | > 64 | > 0.08 | > 64 | > 64 | CC1=C(O)[C@@](C)(/C=C2/C=CCCC2)SC1=O
2 | > 64 | 0.0133 (≈ 0.0563 µM) | > 64 | > 64 | C[C@]1(/C=C2/C=CCCCC2)SC(=O)C=C1O
3 | > 128 | 0.0116 (≈ 0.0439 µM) | 64 (≈ 242 µM) | > 128 | CC1=C(O)[C@](C)(/C=C2/C=C\CCCCC2)SC1=O
4 | > 64 | 0.0254 (≈ 0.101 µM) | > 64 | > 64 | CC1=C(O)[C@@](C)(/C=C2/C=CCCCC2)SC1=O
5 | > 64 | > 0.08 | > 64 | > 64 | CC1=C(O)[C@](C)(/C=C2/C=CCCC2)SC1=O
6 | > 128 | 0.0195 (≈ 0.0779 µM) | 128 (≈ 511 µM) | > 128 | C[C@]1(/C=C2/C=C\CCCCC2)SC(=O)C=C1O
7 | > 64 | 0.0189 (≈ 0.085 µM) | > 64 | > 64 | C[C@@]1(/C=C2/C=CCCC2)SC(=O)C=C1O
8 | > 128 | 0.0418 (≈ 0.158 µM) | 64 (≈ 242 µM) | > 128 | CC1=C(O)[C@@](C)(/C=C2/C=C\CCCCC2)SC1=O
9 | > 128 | 0.0246 (≈ 0.0983 µM) | 64 (≈ 256 µM) | > 128 | C[C@@]1(/C=C2/C=C\CCCCC2)SC(=O)C=C1O
10 | > 64 | 0.0149 (≈ 0.0595 µM) | > 64 | > 64 | CC1=C(O)[C@](C)(/C=C2/C=CCCCC2)SC1=O
11 | > 64 | 0.0226 (≈ 0.0956 µM) | > 64 | > 64 | C[C@@]1(/C=C2/C=CCCCC2)SC(=O)C=C1O

More lines, now with the values behind:

Row | Structure (SMILES) | MIC (Staphylococcus aureus) [µg/mL] | IC50 [1] [µg/mL] | MIC (Moraxella catarrhalis) [µg/mL] | MIC (Haemophilus influenzae) [µg/mL]
12 | C=C/C(C)=C/[C@]1(C)SC(=O)C(C)=C1O | > 128 | 0.0437 (≈ 0.208 µM) | > 128 | 
13 | C=C/C(C)=C/[C@@]1(C)SC(=O)C=C1O | > 128 | > 0.08 | 16 (≈ 81.5 µM) | 32 (≈ 163 µM)
14 | C=C/C(C)=C/[C@]1(C)SC(=O)C=C1O | > 128 | 0.019 (≈ 0.0968 µM) | > 128 | 
15 | C[C@]1(/C=C2/C=CCCC2)SC(=O)C=C1O | > 64 | 0.057 (≈ 0.256 µM) | > 64 | > 64
16 | C=C1C(=O)OC(CCCCCCCC)C1C(=O)O (stereo unspecified) |  | 0.0074 (≈ 0.0291 µM) |  | 
17 | O=C(O)c1cn(C2CC2)c2cc(N3CCNCC3)c(F)cc2c1=O [CIPROFLOXACIN] | 0.063 (≈ 0.19 µM) |  | 0.031 (≈ 0.0936 µM) | 0.008 (≈ 0.0241 µM)
18 | C=C/C(C)=C/[C@@]1(C)SC(=O)C(C)=C1O [THIOLACTOMYCIN] | 128 (≈ 609 µM) | > 0.08 | 0.25 (≈ 1.19 µM) | 2 (≈ 9.51 µM)

Reference: ChEMBL document CHEMBL1144244, “Synthesis and biological activity of enantiomeric pairs of 5-[(E)-cycloalk-2-enylidenemethyl]thiolactomycin congeners” (Bioorg Med Chem Lett, 2008)
